Assay results taken from PubChem BioAssay AID623869 (Vanderbilt High Throughput Screening Facility, 2012).
The campaign covered roughly 2,100 compounds. About 75 (4%) were called active.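 The calls were made as follows: active = calcium fluorescence trace judged by eye to show a response, as agonist, enhancer of the glutamate response, or inhibitor; inactive = trace judged by eye to show no response.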 This excerpt belongs to a sample that is enriched for actives.

Target: Metabotropic glutamate receptor 8 (Rattus norvegicus) (UniProt P70579)
Sequence (P70579 whole entry, looked up): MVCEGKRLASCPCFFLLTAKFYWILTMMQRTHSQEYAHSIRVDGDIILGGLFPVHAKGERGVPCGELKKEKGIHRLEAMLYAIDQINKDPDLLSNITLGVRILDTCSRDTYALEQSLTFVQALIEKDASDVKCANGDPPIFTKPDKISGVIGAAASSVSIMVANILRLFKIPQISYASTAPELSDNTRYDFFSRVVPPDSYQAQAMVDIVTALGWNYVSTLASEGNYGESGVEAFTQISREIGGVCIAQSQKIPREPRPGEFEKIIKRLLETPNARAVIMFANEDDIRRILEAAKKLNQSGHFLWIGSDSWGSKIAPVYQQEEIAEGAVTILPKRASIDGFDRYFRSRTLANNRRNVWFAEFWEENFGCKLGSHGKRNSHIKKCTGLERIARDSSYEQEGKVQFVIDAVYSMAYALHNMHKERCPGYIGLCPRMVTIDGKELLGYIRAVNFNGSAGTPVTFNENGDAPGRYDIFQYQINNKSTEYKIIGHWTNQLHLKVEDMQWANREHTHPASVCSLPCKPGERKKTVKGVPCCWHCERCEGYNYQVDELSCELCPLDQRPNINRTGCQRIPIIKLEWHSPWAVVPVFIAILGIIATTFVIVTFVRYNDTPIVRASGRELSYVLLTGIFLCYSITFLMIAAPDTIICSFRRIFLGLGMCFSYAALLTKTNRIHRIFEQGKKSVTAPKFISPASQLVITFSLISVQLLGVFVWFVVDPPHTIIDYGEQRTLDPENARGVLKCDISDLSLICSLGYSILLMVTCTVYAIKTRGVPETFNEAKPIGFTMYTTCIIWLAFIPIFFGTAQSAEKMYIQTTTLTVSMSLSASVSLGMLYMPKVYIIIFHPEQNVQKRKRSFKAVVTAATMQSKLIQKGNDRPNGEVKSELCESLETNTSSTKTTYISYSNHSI
Assay: rat mGlu8 modulation via Gqi9 calcium signal, confirmation, counter-screen for GIRK activator project, cell-based, HEK293 rmGlu8, Gqi9 chimera, Fluo-4 calcium (AID 623869)
Conditions: HEK293 rmGlu8/Gqi9 calcium flux, Fluo-4 fluorescence; glutamate at EC20 added after compound
Method in brief: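 Material: rat mGlu8 HEK-293 cells with transient Gqi9; medium: HEPES-buffered HBSS, pH 7.4; reagent: EC20 glutamate; dosing: one dose, 20 µM addition solution, 0.2% DMSO; incubation: compound 4 min before glutamate, then 2 min recording; measured by: Fluo-4 calcium fluorescence, 1 Hz; evaluation: F/F0 fluorescence traces judged visually for each well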

Row | Structure (SMILES) | outcome
1 | O=C(NC(=S)N1CCN(Cc2ccc3c(c2)OCO3)CC1)c1cccc(Br)c1 | inactive; 0
2 | COc1ccc(C(=O)NNC(=S)NC(=O)c2ccco2)cc1 | inactive; 4
3 | c1ccc(Cc2nnc(-c3ccccc3)o2)cc1 | active; -1
4 | Cc1cc(C)c2[nH]c(=S)cc(C)c2c1 | inactive; 0
5 | CCc1c(C)c(C#N)c2nc3ccccc3n2c1NCc1ccco1 | inactive; 0
6 | S=C(Nc1ccccc1Cl)Nc1ccc(Cl)cc1Cl | inactive; 0
7 | Cc1onc(-c2ccccc2)c1C(=O)NC(=S)Nc1sc2c(c1C#N)CCCC2 | inactive; 0
8 | O=C(NC(=S)Nc1ccccc1)c1cc(-c2ccccc2)nc2ccccc12 | inactive; 0
9 | O=S(=O)(c1ccc(-c2nnc(SCc3nnc(-c4ccccc4)o3)o2)cc1)N1CCCC1 | inactive; 0
10 | CCOC(=O)c1c(NC(=S)NC)sc2c1CC(C)(C)SC2 | inactive; 0
11 | CCOC(=O)c1c(NS(=O)(=O)Cc2ccccc2)sc2c1CCCC2 | inactive; 0
12 | CCCN(CC1CC1)C(=S)Nc1ccc(Oc2ccccc2)cc1 | inactive; 0
13 | Cc1ccccc1C(=O)NNC(=S)NC(=O)COc1ccccc1 | active; 1
14 | Cc1ccc(C)c(N=C2CCCN2Cc2ccccc2)c1C#N | inactive; 0
15 | COc1ccc(-c2cc(C(F)(F)F)c3c(n2)sc2c(O)cc(=O)[nH]c23)c(OC)c1 | active; 2
16 | O=C(Nc1ccccc1)c1ccccc1NS(=O)(=O)c1ccc(Cl)s1 | active; 1
17 | O=C(COc1ccccc1)NNC(=S)NC(=O)c1ccc(Cl)cc1Cl | active; 1
18 | CC(C)c1nc(N2CCOCC2)c(C#N)c2c1CCCC2 | inactive; 0
19 | S=c1nc(-c2ccc(Br)cc2)oc2c1CCCC2 | inactive; 0
20 | CCCCN(CCCC)C(=S)NC(=O)c1ccccc1Cl | inactive; 0
21 | O=C(Nc1nncs1)c1ccccc1NS(=O)(=O)c1cccs1 | inactive; 0
22 | C=CCN(CC=C)C(=S)NC(=O)c1ccc(C)c(Br)c1 | inactive; 0

Row | Structure (SMILES) | outcome
23 | COC(=O)c1ccccc1NC(=O)Nc1cnccn1 | inactive; 0
24 | CCOc1ccc(-c2nc(-c3cccnc3)no2)cc1OCC | active; 2
25 | CCOc1ccc(-c2nc(-c3ccncc3)no2)cc1OCC | inactive; 0
26 | O=C(Nc1nc(-c2ccccc2)c(-c2ccccc2)o1)c1ccc(F)cc1 | inactive; 0
27 | COc1ccccc1C(=O)NNC(=S)NC(=O)c1sc2ccccc2c1Cl | active; 1
28 | COc1ccc(/C=N\NC(=S)SCN2C(=O)C3CCC(C)(C2=O)C3(C)C)cc1 (configuration not stated) | inactive; 0
29 | COc1ccc(C2=Nn3c(nnc3C3CCCCC3)SC2)cc1OC | active; 2
30 | Cc1cc(C)n(-c2nnc(C)n2/N=C/c2ccccc2OCc2ccccc2Cl)n1 | inactive; 0
31 | COc1ccccc1/C=C/C(=O)NC(=S)N(C)C1CCCCC1 | inactive; 0
32 | CCCc1nnc2n1N=C(c1ccc(OC)c(OC)c1)CS2 | active; 2
33 | O=C(NC(=S)Nc1ccccn1)c1ccco1 | inactive; 0
34 | C=CCNC(=S)Nc1sc2c(c1C(=O)OCC)CC(C)(CC)OC2 (configuration not stated) | inactive; 0
35 | O=C(NC(=S)Nc1ccccc1N1CCOCC1)c1ccco1 | inactive; 0
36 | Cc1ccc(N2C(=S)N=C(Nc3ccccc3C)C23CCOC(C)(C)C3)cc1 (configuration not stated) | inactive; 0
37 | CCC(C)(C)NC(=O)C(c1ccc(F)cc1)N(Cc1ccco1)C(=O)c1cnccn1 (configuration not stated) | inactive; 0
38 | CCc1ccc(Nc2nc3ccccc3c(=O)s2)cc1 | inactive; 0
39 | CCNC(=S)Nc1scc(-c2ccccc2)c1C(=O)OCC | inactive; 0
40 | COc1ccccc1C(=O)NC(=S)NNC(=O)c1sc2ccccc2c1Cl | inactive; 3
41 | COc1ccc(NC(=S)Nc2ccc(OCc3ccccc3)cc2)cc1OC | inactive; 0
42 | Cc1ccc(C(=O)NC(=S)Nc2ccccc2C(F)(F)F)cc1 | inactive; 0
43 | Fc1ccc2nc(-c3ccccc3)nc(SCc3nnc(-c4ccccc4)o3)c2c1 | inactive; 0
44 | Cc1ccnc(NC(=S)NC(=O)c2cccs2)c1 | inactive; 0

Row | Structure (SMILES) | outcome
45 | CC(C)CNC(=S)NC(=O)c1ccc(Cl)cc1Cl | inactive; 0
46 | COC(=O)c1ccc(CSc2ccc3nnc(-c4ccccc4)n3n2)o1 | active; 2
47 | CCOC(=O)c1ccc(NC(=S)NC(=O)COc2ccccc2)cc1 | inactive; 0
48 | COc1ccc(CCNC(=O)CSc2nnc(-c3ccc(F)cc3)c3ccccc23)cc1OC | inactive; 0
49 | CCOC(=O)c1ccccc1NC(=O)CSc1nnc(Cc2cccn2C)n1-c1ccc(C)cc1 | inactive; 0
50 | O=C(NC(=S)NCCc1ccccc1)c1ccccc1 | inactive; 0
51 | O=C(CNC(=S)NC(=O)c1cccs1)c1ccccc1 | inactive; 0
52 | Cc1sc2nc(C(C)C)nc(SCC(=O)NCc3ccco3)c2c1C | inactive; 0
53 | COC(=O)c1onc(C(=O)c2ccccc2)c1C(=O)OC | inactive; 0
54 | Cc1ccc(NC(=S)c2nc3ccccc3[nH]2)c(C)c1 | inactive; 0
55 | Cc1[nH]n(-c2ccc(Cl)cc2)c(=O)c1/C=N/c1nnc(-c2ccccc2)s1 | inactive; 0
56 | O=C(NC(=S)N1CCN(c2ccc(Cl)cc2[N+](=O)[O-])CC1)c1ccco1 | inactive; 0
57 | S=C(Nc1ccc(Oc2ccccc2)cc1)NC1CCCC1 | active; 2
58 | CCn1c(=O)c(C(=O)NCCCO)c(O)c2ccccc21 | active; 2
59 | Cc1ccccc1C(=O)NNC(=S)NC(=O)c1ccc(Cl)cc1Cl | active; 1
60 | COc1ccc(CNc2nc(-c3cccnc3)nn2C(=O)c2ccco2)cc1 | active; 2
61 | O=C1NC(=S)/C(=C\c2ccc(-c3ccccc3Cl)o2)S1 | inactive; 3
62 | COc1ccc(-c2nnc(NC(=O)c3ccc(F)cc3)o2)cc1 | inactive; 0
63 | COc1cc(-c2nnc(CSc3nc4ccccc4s3)o2)cc(OC)c1OC | inactive; 0
64 | Cc1cccc(NC(=S)N/C(=N/S(=O)(=O)c2ccccc2)c2ccccc2)c1 | inactive; 0
65 | COc1ccc(C(=O)NC(=S)NNC(=O)CCc2ccccc2)cc1 | active; 1
66 | CC(C)C1Cc2c(sc3[nH]c(=S)n(Cc4ccccc4)c(=O)c23)CO1 (configuration not stated) | inactive; 0

Row | Structure (SMILES) | outcome
67 | Cc1ccc(CSc2ncnc3c2cnn3-c2ccc(C)cc2)cc1 | inactive; 0
68 | CC(Oc1ccc(Cl)cc1Cl)C(=O)NC(=S)N1CCc2ccccc21 (configuration not stated) | inactive; 0
69 | O=C(Nc1nnc(-c2ccc3c(c2)CCCC3)o1)c1ccccc1 | inactive; 4
70 | Brc1ccccc1C1=Nn2c(nnc2-c2ccccc2)SC1 | inactive; 0
71 | Cc1sc2ncnc(SCc3ccco3)c2c1C | inactive; 0
72 | CCc1ccc(NC(=S)NNC(=O)c2ccccc2OC(F)F)cc1 | inactive; 0
73 | COc1ccc2nc(/N=C/c3c(C)[nH]n(-c4ccc(C)cc4)c3=O)sc2c1 | inactive; 0
74 | COc1ccccc1C(=O)NNC(=S)NC(=O)c1ccco1 | inactive; 4
75 | CNC(=S)N/N=C1\C(=O)c2cccc3cccc1c23 | inactive; 0
76 | CCOC(=O)c1sc2ncnc(NCc3ccco3)c2c1C | active; 2
77 | Cc1[nH]n2c(=O)cc(C(C)(C)C)nc2c1-c1ccccc1 | inactive; 0
78 | Cc1cccc(OCC(=O)Nc2ccccc2N2CCN(C(=O)C(C)C)CC2)c1C | inactive; 0
79 | O=C1CC(C(F)(F)C(F)(F)C(F)(F)F)=Nc2ccccc2N1 | inactive; 0
80 | O=C(Nc1ccc2[nH]c(=S)sc2c1)c1ccccc1 | inactive; 0
81 | O=C(NC(=S)Nc1ccc(N2CCOCC2)c(Cl)c1)c1cncc(Br)c1 | inactive; 0
82 | Cc1ccc(C)c(OCC(=O)Nc2nc3ccc([N+](=O)[O-])cc3s2)c1C | inactive; 0
83 | CCOC(=O)c1ccc(NC(=S)NC2CCCC2)cc1 | inactive; 4
84 | Cn1c(N2CCCC2)nc2c1c(=O)n(Cc1ccc(Cl)cc1)c(=O)n2C | active; 2
85 | CCN(CC)C(=O)CSc1nc2ccccc2c(=O)n1-c1ccccc1OC | inactive; 0
86 | O=C(NC(NC(=S)Nc1ccc(Cl)cc1Cl)C(Cl)(Cl)Cl)c1cccc([N+](=O)[O-])c1 (configuration not stated) | inactive; 4
87 | Cc1ccccc1C(=O)Nc1ccccc1C(=O)N/N=C\c1ccco1 | inactive; 0
88 | COc1cccc(-n2c(SCC(=O)NCCC3=CCCCC3)nc3n[nH]c(C)c3c2=N)c1 | inactive; 0

Row | Structure (SMILES) | outcome
89 | Cc1ccc(C(=O)CC(=O)c2cc(Cl)ccc2O)cc1 | inactive; 0
90 | O=C(NC(=S)Nc1ccccc1Cl)c1csnn1 | inactive; 0
91 | O=C(N/N=C\c1cc(Br)c(Br)o1)c1cncc(Br)c1 | inactive; 0
92 | Cc1ccc(NC(=S)NNc2ncc(C(F)(F)F)cc2Cl)c(C)c1 | inactive; 0
93 | O=C(NC(=S)N1CCN(c2ccc([N+](=O)[O-])cc2)CC1)c1ccc(F)cc1 | inactive; 0
94 | C=CCN(CC=C)C(=S)NC(=O)c1ccc([N+](=O)[O-])cc1 | inactive; 0
95 | Cn1c(=O)c2c(nc(-n3ccnc3)n2Cc2ccccc2)n(C)c1=O | inactive; 0
96 | O=C(NNC(=O)c1sccc1-n1cccc1)c1ccc(Cl)cc1 | inactive; 0
97 | O=C(COc1ccccc1)NC(=S)N1CCc2ccccc21 | inactive; 0
98 | CCOC(=S)NC(=O)c1sc2ccccc2c1Cl | inactive; 0
99 | Cc1onc(-c2ccccc2)c1C(=O)NNC(=S)NC(=O)c1ccc(Br)cc1 | active; 1
100 | S=c1[nH]cnc2scc(-c3ccccc3)c12 | inactive; 0
101 | CCNC(=S)Nc1nc2c(cc1C(=O)OCC)CCCC2 | active; 2
102 | Cc1cccc(NC(=O)NC(=S)NC(=O)c2ccccc2)c1 | inactive; 0
103 | O=c1c2ccccc2[nH]c(=S)n1CCN1CCN(Cc2ccccc2)CC1 | inactive; 0
104 | COc1ccc(C)cc1NC(=O)C(=O)NNC(=O)c1ccco1 | inactive; 0
105 | CC12CCC(C(=O)N(CSC(=S)N/N=C\c3ccccc3)C1=O)C2(C)C (configuration not stated) | inactive; 0
106 | CCCc1cc(-c2n[nH]c(=S)n2Cc2ccccc2)cs1 | active; -1
107 | CNc1nc(Cl)nc(NC(C)(C)C)n1 | active; 2
